Screening results deposited in PubChem by Broad Institute.
LMP1 NFkB inh: EBV LMP1-driven NF-kappaB luciferase reporter inhibitors, primary screen, cell-based, luminescence, single point | inhibition, % at 12.5 µM | hit rate 0.69% among 350,000 | LMP1-induced NF-kappaB luciferase reporter cells; in the data active means inhibition above about 41%
FN deposition inh: inhibitors of fibronectin matrix deposition, primary screen, AH1F cells, Alexa488-fibronectin fluorescence, plate reader | AH1F fibroblasts, overnight | inhibition, % at 12.6 µM | hit rate 0.086% among 350,000;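 active means mean inhibition across replicates of 30% or more, regardless of how many single replicates reach that level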
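Assay system: AH1F fibroblast monolayer, labelled fibronectin deposition. Amount: 10000 cells per well. Also added: labelled fibronectin 24 nM. Compound: single-point pinned compound. Incubation: cell attachment 1 h, compound and FN exposure overnight. Detection: fluorescence after three HBSS washes, excitation 485 nm, emission 525 nm. Read-out: inhibition of fibronectin deposition signal.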
aSyn UTR inh: MLPCN primary screen, SNCA 5' untranslated region; alpha-synuclein 5'UTR reporter, inhibitor activity; hit rate 0.82% among 300,000; inhibition, % (tested at 7.5 µM); AID 1813, 2009; in the data active means inhibition above about 60%;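 further: H4 neuroglioblastoma cells stably carrying SNCA 5'UTR luciferase fusion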
PAX8 reporter: inhibitors of PAX8-driven TPO luciferase reporter, primary screen, RMG-I cells, single concentration; hit rate 1.2% among 360,000; inhibition, % at 12.6 µM; SteadyGlo, 24 h;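 active means mean replicate inhibition at least 60% with every replicate also reaching 60%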;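 further: luciferase light reporting Pax8 driven TPO promoter activity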
Shn3 3UTR inh: reduction of Shn3 3'UTR firefly luciferase signal, primary screen, Schnurri-3 inhibitor project, cell-based, Clone20 osteoblasts, set 2. Clone20 osteoblast Shn3 3'UTR firefly luciferase, 24 h. inhibition, % at 12.5 µM. hit rate 0.52% among 360,000. AID 588674, 2011;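 active means mean inhibition of at least 75% with every replicate also reaching 75%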
EWS-Fli inh: EWS/Fli-driven NR0B1 reporter inhibitors, primary screen, A673 cells, NR0B1 luciferase, luminescence, MLPCN library; viability-normalised; inhibition, % at 12.6 µM; hit rate 0.67% among 350,000; AID 651661, 2012;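 active means mean inhibition of at least 50% after viability correction, with every replicate also passing that limit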;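 further: firefly luciferase signal divided by Alamar Blue viability fluorescence both relative to DMSO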
Numbers stand for hits; n = inactive; u = inconclusive; x = not tested or not shown; ! = a repeat was not active. The list is not random: actives were taken first. Their share in the collection is about 2.1%.

SMILES	LMP1 NFkB inh	FN deposition inh	aSyn UTR inh	PAX8 reporter	Shn3 3UTR inh	EWS-Fli inh
C[C@@H]1CN([C@@H](C)CO)C(=O)c2c(c3ccccc3n2C)-c2ccccc2CO[C@H]1CN(C)S(=O)(=O)c1cn(C)cn1	x	n	x	n	x	n
Cc1noc(C)c1S(=O)(=O)Nc1ccc2c(c1)C(=O)N([C@H](C)CO)C[C@H](C)[C@H](CN(C)CC1CC1)OCCCC[C@H](C)O2	x	x	x	n	x	n
C[C@@H]1CN([C@H](C)CO)C(=O)c2cc(NC(=O)NC3CCCCC3)ccc2O[C@@H](C)CCCCO[C@H]1CN(C)C(=O)NC1CCCCC1	x	n	x	n	x	n
COc1ccc(-n2nc3cc(C)c(NC(C)=O)cc3n2)cc1	n	n	n	n	n	50.6
COc1cc(C(=O)Nc2ccc3ccccc3c2)cc(OC)c1OC	x	n	88.5	n	x	n
COc1ccc(S(=O)(=O)NCC(c2cccnc2)N2CCN(c3ccc(F)cc3)CC2)cc1C (stereo unspecified)	82	x	n	x	n	x
Cc1cc(C(=O)Nc2ccc3c(c2)C(=O)N(C)[C@H]2CC[C@H](CC(=O)NCc4ccc(-c5ccccc5)cc4)O[C@H]2CO3)no1	x	n	x	n	x	n
N#CCCn1c(-c2nonc2NC(=O)c2ccccc2Cl)nc2ccccc21	n	x	n	x	n	x
COc1cc(-c2noc(C)c2C#CCO)cc(OC)c1OC	n	n	n	n	n	n
COc1ccc(-c2ccc(NC(=O)c3ccco3)cc2)nn1	57.1	n	n	u	n	63.7
N=C(N)c1ccccc1	82!	n	n	n	n	n
O=C1N/C(=C/c2ccc(N3CCOCC3)o2)C(=O)N1c1cccc(Cl)c1	n	n	n	n	96	n
O=C(Nc1ccc([N+](=O)[O-])cc1)c1ccc(Cn2cc([N+](=O)[O-])cn2)cc1	n	x	79	n	n	n
Cc1c(CCOC(=O)CC23CC4CC(CC(C4)C2)C3)sc[n+]1CC(=O)c1ccc(Br)cc1	n	n	n	x	94	x
COc1cc(/C=C/C(=O)NNC(=O)c2cccc(S(=O)(=O)N(C)C)c2)cc(OC)c1OC	n	n	x	n	n	n
C[C@H](CO)N1C[C@H](C)[C@@H](CN(C)Cc2ccccc2)Oc2ncc(/C=C/c3ccccc3)cc2C1=O	x	n	x	x	x	n
COC(=O)c1cc(C)nc2c1C(=O)C(=O)C=C2N1CCOCC1	n	n	n	105.7	98.9	73.5
COc1ccc(NC(=O)CCN2C(=O)c3ccccc3C2=O)c(OC)c1	n	n	n	n	n	n
C[C@@H]1CN([C@H](C)CO)C(=O)c2cc(NC(=O)Nc3ccc(C(F)(F)F)cc3)ccc2O[C@@H](C)CCCCO[C@H]1CN(C)C(=O)Nc1ccc(C(F)(F)F)cc1	x	n	x	95.6	x	n
C[C@H](O)C#Cc1ccc2c(c1)O[C@H](CN(C)C(=O)CC1CC1)[C@H](C)CN([C@@H](C)CO)S2(=O)=O	x	n	x	x	x	n
CNC[C@@H]1Oc2ccc(NC(=O)Cn3cnnn3)cc2C(=O)N([C@H](C)CO)C[C@@H]1C	x	n	x	x	x	n
O=C(c1ccoc1)N1CCN(c2cc(-c3cccc(F)c3)nc3cc(-c4cccc(Cl)c4)nn23)CC1	n	x	x	n	90.8	n
C=CCC[C@@H](Cc1ccc(F)cc1)C(=O)OC[C@@H](NC(=O)[C@@H](CC=C)CC(=O)N[C@@H](CO)Cc1ccccc1)C(C)(C)C	n	n	x	n	n	n
COc1cccc(N(C(=O)c2ccco2)c2nc(-c3sc(NC(=O)c4ccco4)nc3C)cs2)c1	n	n	n	99.4	n	n
CCOc1ccc(OCc2cccc(C(=O)N3CCCC3)c2)cc1	54.2	x	n	x	n	x
SMILES	LMP1 NFkB inh	FN deposition inh	aSyn UTR inh	PAX8 reporter	Shn3 3UTR inh	EWS-Fli inh
C[C@H]1CCCCO[C@H](CN(C)C(=O)Nc2ccc(C(F)(F)F)cc2)[C@@H](C)CN([C@@H](C)CO)C(=O)c2cc(NC(=O)C3CCCCC3)ccc2O1	x	x	x	n	x	n
CO[C@H]1CN(C)C(=O)c2cc(NC(=O)Nc3cc(Cl)cc(Cl)c3)ccc2OC[C@@H](C)NC[C@H]1C	x	n	x	x	x	n
Cc1cccc(Nc2ccc(S(=O)(=O)N3CCOCC3)cc2[N+](=O)[O-])c1	n	n	x	n	n	n
CCOc1ccc(S(=O)(=O)N2CCN=C2c2ccccc2)cc1	n	n	n	x	n	55
Cc1ccccc1-c1ccc([C@H]2[C@@H](CO)N3CCCCN(C(=O)NC4CCCC4)C[C@H]23)cc1	x	x	x	n	x	n
CNC[C@@H]1OCCCC[C@H](C)Oc2ccc(NS(=O)(=O)c3ccc(OC)cc3)cc2C(=O)N([C@H](C)CO)C[C@@H]1C	x	x	x	n	x	n
